Hits are enriched below; roughly 2.9% of the tested compounds scored in any of these assays.
Runt-CBFb FRET – Runt domain-CBFb interaction inhibition; Q01196+Q13951; Cerulean-Runt/Venus-CBFb FRET ratio 530/480, 1 h; inhibition, % at 20 µM; 0.46% of 220,000 active;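 active = inhibition over about 50% at 20 µM in the single-dose screen, limit read from the data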
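Doses: 20 µM compound in 1% DMSO | Material: Cerulean-labeled Runt domain protein | Amount: Each fluorescent fusion protein 100 nM | Schedule: Two 1 h room-temperature incubations shielded from light | Measured by: FRET fluorescence | Evaluation: Loss of energy transfer signal | Controls: Unlabeled CBFb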
RanGTP-Impb inh – inhibitors of RanGTP-importin-beta interaction, primary screen, biochemical, FRET, CFP-Ran, YFP-importin-beta, homogeneous. cell-free CFP-Ran/YFP-importin-beta FRET ratio. AID 2216. inhibition, % (no concentration beside the values). 1.1% of 300,000 active;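 active = more than half of the replicate wells show a fall in the fluorescence ratio signal beyond about 16%, limit read from the data, passing the limit was not always enough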
PfM18AAP inh – PfM18AAP enzyme inhibition | recombinant PfM18AAP, H-Glu-NHMec fluorogenic cleavage | inhibition, % at 7.35 µM | 1.2% of 290,000 active | AID 1822;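 active = inhibition above the campaign mean inhibition over all tested compounds plus 3 SD, cut at about 28% in these data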
Hck Nef HTS – blocks Nef-activated human Hck kinase. P08631. Recombinant Hck-YEEI plus Nef, Z-Lyte FRET kinase assay. inhibition, % at 20 µM. 0.68% of 220,000 active;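 active = Hck-Nef kinase inhibition above about 50%, limit read from the data; inactive = inhibition below that limit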
Target sequence (P08631 whole entry, looked up): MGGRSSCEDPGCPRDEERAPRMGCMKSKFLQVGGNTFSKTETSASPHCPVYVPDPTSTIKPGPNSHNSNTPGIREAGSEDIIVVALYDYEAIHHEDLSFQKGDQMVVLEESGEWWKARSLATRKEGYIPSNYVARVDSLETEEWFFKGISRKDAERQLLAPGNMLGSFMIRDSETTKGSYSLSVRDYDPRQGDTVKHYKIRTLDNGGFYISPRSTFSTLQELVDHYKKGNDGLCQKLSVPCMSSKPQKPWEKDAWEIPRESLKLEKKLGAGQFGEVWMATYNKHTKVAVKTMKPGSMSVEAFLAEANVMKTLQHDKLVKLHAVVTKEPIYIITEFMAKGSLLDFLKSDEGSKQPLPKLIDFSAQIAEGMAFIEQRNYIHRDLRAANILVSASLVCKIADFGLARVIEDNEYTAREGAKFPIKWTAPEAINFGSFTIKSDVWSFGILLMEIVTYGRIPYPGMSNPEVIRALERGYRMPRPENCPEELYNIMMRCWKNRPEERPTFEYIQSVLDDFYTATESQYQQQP
Runt-SMMHC FRET – blocks binding of human RUNX1 Runt domain to CBFb-SMMHC; Q01196+Q13951; Cerulean-Runt/Venus-CBFb-SMMHC FRET ratio 530/480, 1 h; inhibition, % at 20 µM; 0.74% of 220,000 active; AID 1434;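 active = mean inhibition across duplicate retests at 20 µM reaching about 50%, limit read from the data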;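 note: inhibitors lower the FRET ratio by blocking Runt binding to CBFb-SMMHC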
RBBP9 inh – blocks human serine hydrolase RBBP9 | recombinant RBBP9, FP-Rh probe fluorescence polarization | inhibition, % at 7.94 µM | 0.2% of 220,000 active | AID 1515 | O75884;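 active = inhibition above the campaign mean of all tested compounds plus 3 SD, cut at about 14% in these data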
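Test system – recombinant human RBBP9 · Input – RBBP9 2.5 µM in dispensing solution, pre-mixing · Medium – Tris buffer pH 8.0, NaCl, Pluronic · Schedule – preincubation 30 min plus labeling 45 min at 25 °C · Measured by – fluorescence polarization · Measure – % inhibition · Controls – DMSO and no-protein wells · Replicates – one well per compound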
YIC counter – counter-screen for RanGTP-importin-beta inhibitors: YIC FRET probe. shares compounds with RanGTP-Impb inh. Purified YIC probe, intramolecular FRET ratio YFP/CFP. IC50, µM. 40% of 1,000 active;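 active = fitted half-maximal inhibitory concentration no more than tenfold above the top dose tested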
Large screens that a line does not name were inactive (follow-up assays come after a bar, where shown).

O=C(NN1C(=O)c2ccc(-c3ccc4c(c3)C(=O)N(NC(=O)c3cccnc3)C4=O)cc2C1=O)c1cccnc1	none
CCOC(=O)CSc1ccc(C(=O)NCCCN2CCOCC2)cc1[N+](=O)[O-]	none (no result: Runt-CBFb FRET, Hck Nef HTS, Runt-SMMHC FRET, RBBP9 inh)
COc1ccc(CNC2CC(C)N(C)CC2C)cc1OC (stereo unspecified)	none (no result: Runt-CBFb FRET, Hck Nef HTS, Runt-SMMHC FRET, RBBP9 inh)
CCC(=O)Nc1cccc(NC(=S)NC(=O)c2cccs2)c1	RanGTP-Impb inh 25 | YIC counter inactive
N#Cc1c(N)[nH]c(=S)c(C#N)c1-c1ccccc1	RanGTP-Impb inh 31 | YIC counter inactive
N#Cc1ccccc1NC(=O)C1CC(=O)N(c2ccc3c4c(cccc24)CC3)C1 (stereo unspecified)	RanGTP-Impb inh 22 | YIC counter inactive
CC(NCc1cccs1)C(=O)NC1CCCCC1 (stereo unspecified)	RanGTP-Impb inh 17 | YIC counter inactive
COC(=O)c1cc(CNC(=O)c2sccc2-c2ccccc2)ccc1OC	none (no result: Runt-CBFb FRET, Hck Nef HTS, Runt-SMMHC FRET, RBBP9 inh)
CC(C)NC(=O)NC(=O)COC(=O)c1ccccc1O	RanGTP-Impb inh 16 | YIC counter inactive
CCOC(=O)/C(C#N)=C1/C=Nc2ccccc2N1	RanGTP-Impb inh 27 | YIC counter inactive
O=C(Oc1ccc2c3c(c(=O)oc2c1)CCCC3)c1ccco1	Runt-CBFb FRET 130, RanGTP-Impb inh 17, Runt-SMMHC FRET 166 | YIC counter 20
O=C1CC(/C=C/c2ccco2)=Nc2ccccc2N1	RanGTP-Impb inh 24 | YIC counter inactive
C/C(N)=C(/C#N)C(=O)CSc1nc2ccccc2c(=O)n1CCCOC(C)C	none
CCOC(=O)C1=C(C)NC(C)=C(C(=O)OCC)C1c1cccs1	none
Clc1ccc(/C=N/N2CCCCC2)cc1	none
CCOC(=O)/C(=N\Nc1ccc(C(C)=O)cc1)c1csc(Nc2ccccc2)n1	RanGTP-Impb inh 18 | YIC counter inactive
Cc1cccc(C(=O)NNC(=O)CSc2nnc(C3CC3)n2C)c1	none (no result: Runt-CBFb FRET, Hck Nef HTS, Runt-SMMHC FRET, RBBP9 inh)
c1ccc(-c2nnc3sc(-c4ccncc4)nn23)cc1	none
COc1ccc(-c2c(C)c3ccc(O)cc3oc2=O)cc1	RanGTP-Impb inh 19 (no result: Runt-CBFb FRET, Hck Nef HTS, Runt-SMMHC FRET, RBBP9 inh) | YIC counter 22
O=C(c1cc2c(=O)n3ccccc3nc2s1)N1CCN(c2cccc(Cl)c2)CC1	RanGTP-Impb inh 29 (no result: Runt-CBFb FRET, Hck Nef HTS, Runt-SMMHC FRET, RBBP9 inh) | YIC counter inactive
O=C(NNC(=O)C1CC(c2cccs2)=NO1)Nc1ccc(Cl)cc1 (stereo unspecified)	none (no result: Runt-CBFb FRET, Hck Nef HTS, Runt-SMMHC FRET, RBBP9 inh)
COc1cc(C2C3CN(C)CC=C3C(C#N)=C(N)C2(C#N)C#N)ccc1OC(C)C (stereo unspecified)	Runt-CBFb FRET 88, RanGTP-Impb inh 39 | YIC counter 3.3
Cc1cccc(C(=O)Nc2sc(C)c(-c3ccccc3)c2C#N)c1	RanGTP-Impb inh 39 | YIC counter inactive
Cc1ccc2cc(CN(CC3CCCO3)C(=S)Nc3ccccc3)c(=O)[nH]c2c1C (stereo unspecified)	RanGTP-Impb inh 18 | YIC counter inactive
CCOC(=O)Cc1csc(NC(=O)COc2ccc(C)cc2)n1	none
CN(C)C(CNC(=O)c1ccc(C(F)(F)F)cc1)c1ccco1 (stereo unspecified)	none (no result: Runt-CBFb FRET, Hck Nef HTS, Runt-SMMHC FRET, RBBP9 inh)
CC(=O)COc1ccc2cc(-c3ccccc3)c(=O)oc2c1	none (no result: Runt-CBFb FRET, Hck Nef HTS, Runt-SMMHC FRET, RBBP9 inh)
COc1ccccc1N1CCN(C(=O)CCc2nnc3ccc(N4CCOCC4)nn23)CC1	none (no result: Runt-CBFb FRET, Hck Nef HTS, Runt-SMMHC FRET, RBBP9 inh)
COC(=O)CCCCCN1C(=O)/C(=C\c2ccncc2)SC1=S	none
COc1ccccc1NC(=O)NC1(C)CCS(=O)(=O)C1 (stereo unspecified)	none (no result: Runt-CBFb FRET, Hck Nef HTS, Runt-SMMHC FRET, RBBP9 inh)
CC(C)NC(=O)C1CC=CCC1C(=O)O (stereo unspecified)	RanGTP-Impb inh 25 | YIC counter inactive
CCC(=O)Nc1cccc(NC(=S)NC(=O)c2ccccc2Cl)c1	none
CCCCc1cc(=O)oc2c(C)c(OCC(=O)NCc3ccccn3)ccc12	RanGTP-Impb inh 31 (no result: Runt-CBFb FRET, Hck Nef HTS, Runt-SMMHC FRET, RBBP9 inh) | YIC counter inactive

From PubChem BioAssay
